In ChEMBL document CHEMBL1139257, “The absolute configuration plays an important role in muscarinic activity of BGT-A and its analogs” (Bioorg Med Chem, 2008):
Each block holds one compound with its values, some of them ahead of it. The source made the active and inactive calls. The rule behind the calls is not given here.

Tests used:
[1] = (§1) Antagonist activity at guinea pig mAChR assessed as inhibition of carbachol-induced iris muscle contraction; assay type: functional, tissue-based, Cavia porcellus
Outline: (§2)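 pA2 values derived by Arunlakshana–Schild analysis of contraction responses; data as means SEM.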

[2] = species: Oryctolagus cuniculus; test: Mydriatic effect in rabbit assessed as change in pupil diameter under constant light at 0.02 M after 10 mins; assay type: functional
Outline: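 Rabbits (2.5–3.0 kg, either sex), randomised into groups of five. 0.05 ml agent dropped into left eye, right eye as control reference. Left pupil diameter (mm) read under constant light before and 10 min after dosing. Significance by Student's t-test, P < 0.05.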

[3] = Displacement of [3H]NMS from mAChR in SD rat submandibulary gland by rapid filtration technique
Outline: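 Membranes from male SD rat (220–240 g) submandibulary glands, homogenised in ice-cold 0.32 M sucrose/50 mM Tris pH 7.4, spun at 1000g then 20,000g, at 4 °C. Membranes (0.1 mg protein) incubated at 37 °C with [3H]NMS and increasing compound concentrations in Tris buffer. Filtered through glass fibre, washed three times. Run in duplicate. IC50 by curve fit, Ki by Cheng–Prusoff.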

[4] = species: Oryctolagus cuniculus; test: Myotic effect in rabbit assessed as change in pupil diameter under constant light at 0.02 M after 10 mins; assay type: functional
Outline: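 Twenty healthy rabbits (2.5–3.0 kg, either sex) were randomised into four groups of five. Left pupil diameter (mm) was read under constant light before and 10 min after 0.05 ml agent was dropped in; the right eye served as control reference. Significance by Student's t-test, P < 0.05.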

[5] = species: Cavia porcellus; test: as §1; assay type: functional, tissue-based; outline: as §2
[6] = (§3) Agonist activity at guinea pig mAChR assessed as stimulation of carbachol-induced iris muscle contraction; assay type: functional, tissue-based, Cavia porcellus
Outline: (§4)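 Iris contraction assay: EC50 (agonist concentration giving half-maximal response) and log concentration–response slopes obtained by nonlinear sigmoidal dose–response logistic curve fitting. Data given as means SEM; significance by Student's t-test, P < 0.05.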

[7] = species: Cavia porcellus; test: as §3; assay type: functional, tissue-based; outline: as §4
[8] = Agonist activity at guinea pig mAChR assessed as stimulation of carbachol-induced iris muscle contraction relative to carbachol; assay type: functional; conditions: Cavia porcellus

SMILES: CC(=O)O[C@H]1CC2C[C@@H](OC(=O)c3ccc([N+](=O)[O-])cc3)CC1N2C (some centres undefined)
pA2 [1]: 6.11
Activity [2]: 35.1%
Ki [3]: 3.7 µM

SMILES: CC(=O)O[C@@H]1CC2C[C@H](OS(=O)(=O)c3ccccc3)CC1N2C (some centres undefined)
Activity [4]: 4.7%

SMILES: CC(=O)O[C@H]1CC2C[C@@H](OC(=O)c3ccc(Cl)cc3)CC1N2C (some centres undefined)
Activity [2]: 32.2%
Ki [3]: 9 µM

SMILES: CC(=O)O[C@@H]1CC2C[C@H](OC(=O)c3ccc([N+](=O)[O-])cc3)CC1N2C (some centres undefined)
Activity [5]: inactive
Activity [2]: 3.7%
Ki [3]: 450 µM

pEC50 [6]: 6.06
Ki [3]: 0.04 µM
SMILES: CC(=O)O[C@H]1CC2C[C@@H](OS(=O)(=O)c3ccccc3)CC1N2C (some centres undefined)
Activity [7]: Dose-dependent effect
Activity [4]: 44%
Emax [8]: 87.1%

pEC50 [6]: 6.57
SMILES: C[N+](C)(C)CCOC(N)=O.[Cl-] [CARBACHOL]
Emax [8]: 100%

SMILES: CC(=O)O[C@@H]1CC2C[C@H](OC(=O)c3ccc(Cl)cc3)CC1N2C (some centres undefined)
Activity [5]: inactive
Activity [2]: 3%
Ki [3]: 73 µM
